Measurements as given in ChEMBL document CHEMBL5154850, “A platform for the rapid synthesis of proteolysis targeting chimeras (Rapid-TAC) under miniaturized conditions” (Eur J Med Chem, 2022).
The source made the active and inactive calls. The rule behind the calls is not given here.

Legend:
[1] = molecular target: T1, von Hippel-Lindau disease tumor suppressor/Bromodomain-containing protein 4 (Homo sapiens, UniProt O60885+P40337); experiment: PROTAC activity at VHL/BRD4 in human MV4-11 cells assessed as induction of BRD4 degradation measured after 12 hrs by western blot analysis
T1 sequence (P40337 whole entry, looked up, other chains not shown): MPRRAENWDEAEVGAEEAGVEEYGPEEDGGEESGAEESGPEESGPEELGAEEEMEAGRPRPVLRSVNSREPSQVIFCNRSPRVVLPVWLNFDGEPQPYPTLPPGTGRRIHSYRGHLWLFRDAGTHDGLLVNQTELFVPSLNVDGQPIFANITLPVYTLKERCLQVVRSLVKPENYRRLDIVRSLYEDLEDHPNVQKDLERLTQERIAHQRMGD

[2] = molecular target: T1, von Hippel-Lindau disease tumor suppressor/Bromodomain-containing protein 4; experiment: PROTAC activity at VHL/BRD4 in human MV4-11 cells assessed as induction of BRD4 degradation at 3 to 100 nM measured after 12 hrs by western blot analysis; settings: dose 3-100 nM
[3] = molecular target: T2, von Hippel-Lindau disease tumor suppressor/Androgen receptor (Homo sapiens, UniProt P10275+P40337); experiment: PROTAC activity at VHL/AR in human LNCaP cells assessed as induction of AR degradation at 1 to 10 uM measured after 16 hrs by western blot analysis; assay type: cell-based; settings: dose 1-10 µM
Summary of the method: (§1)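 LNCaP cells kept in RPMI with 10% FBS, 1% HEPES, 1% sodium pyruvate and 1% penicillin/streptomycin at 37 °C, 5% CO2, then exposed to PROTACs for 16 h. Lysis in RIPA buffer with protease inhibitors and 1 mM PMSF. BCA-equalized protein run on 7.5% SDS-PAGE, blocked in 5% milk/TBS-T, anti-AR primary overnight at 4 °C, β-actin loading control, HRP secondary 1 h, chemiluminescent imaging.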
Target sequence in this assay (P10275 whole entry, looked up): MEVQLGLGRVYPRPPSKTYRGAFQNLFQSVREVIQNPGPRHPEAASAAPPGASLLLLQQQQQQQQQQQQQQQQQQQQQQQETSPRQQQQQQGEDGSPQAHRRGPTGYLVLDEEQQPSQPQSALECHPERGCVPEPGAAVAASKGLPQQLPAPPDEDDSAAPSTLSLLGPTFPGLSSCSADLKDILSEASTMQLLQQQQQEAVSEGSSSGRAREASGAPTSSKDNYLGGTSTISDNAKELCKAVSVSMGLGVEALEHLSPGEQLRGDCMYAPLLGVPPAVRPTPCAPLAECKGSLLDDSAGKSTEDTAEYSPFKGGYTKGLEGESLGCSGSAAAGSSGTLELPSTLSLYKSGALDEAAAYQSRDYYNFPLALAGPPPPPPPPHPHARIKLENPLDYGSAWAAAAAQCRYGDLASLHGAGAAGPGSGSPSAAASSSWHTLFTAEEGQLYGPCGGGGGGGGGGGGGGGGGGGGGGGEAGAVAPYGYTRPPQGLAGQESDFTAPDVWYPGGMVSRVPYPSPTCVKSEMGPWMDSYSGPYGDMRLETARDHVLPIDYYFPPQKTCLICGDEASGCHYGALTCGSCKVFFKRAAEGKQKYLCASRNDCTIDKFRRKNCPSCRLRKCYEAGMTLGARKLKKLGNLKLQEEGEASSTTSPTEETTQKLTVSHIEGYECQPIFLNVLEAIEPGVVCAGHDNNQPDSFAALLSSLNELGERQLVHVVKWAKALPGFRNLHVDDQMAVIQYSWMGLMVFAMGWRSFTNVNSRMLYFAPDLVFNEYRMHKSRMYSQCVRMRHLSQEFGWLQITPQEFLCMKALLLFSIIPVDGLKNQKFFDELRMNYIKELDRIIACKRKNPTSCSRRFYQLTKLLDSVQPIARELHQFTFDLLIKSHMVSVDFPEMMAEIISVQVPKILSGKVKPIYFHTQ
Target sequence in this assay (P40337 whole entry, looked up): as the sequence (P40337 whole entry, looked up, other chains not shown) above

[4] = molecular target: T1, von Hippel-Lindau disease tumor suppressor/Bromodomain-containing protein 4; experiment: PROTAC activity at VHL/BRD4 in human MV4-11 cells assessed as induction of BRD4 degradation at 1 uM measured after 24 hrs by western blot analysis; assay type: cell-based
Summary of the method: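 MV-4-11 cells grown in IMDM with 10% FBS and 1% penicillin/streptomycin at 37 °C, 5% CO2. Library screen at 1 and 10 μM for 24 h; follow-up at 100, 30, 10 and 3 nM and dose response for 12 h. RIPA lysates, BCA-normalized, 7.5% SDS-PAGE, anti-BRD4 overnight at 4 °C, β-actin control, HRP-secondary chemiluminescence.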

[5] = molecular target: T2, von Hippel-Lindau disease tumor suppressor/Androgen receptor; experiment: PROTAC activity at VHL/AR in human LNCaP cells assessed as induction of AR degradation at 0.01 to 1 uM measured after 16 hrs by western blot analysis; assay type: cell-based; settings: dose 0.1-10 µM, in the assay text read “0.1 to 10 uM” for “0.01 to 1 uM”
Summary of the method: as §1
Target sequence in this assay (P10275 whole entry, looked up): as the sequence (P10275 whole entry, looked up) above
Target sequence in this assay (P40337 whole entry, looked up): as the sequence (P40337 whole entry, looked up, other chains not shown) above

[6] = molecular target: T2, von Hippel-Lindau disease tumor suppressor/Androgen receptor; experiment: PROTAC activity at VHL/AR in human LNCaP cells assessed as induction of AR degradation at 1 uM measured after 16 hrs by western blot analysis relative to control; assay type: cell-based
Summary of the method: as §1
Target sequence in this assay (P10275 whole entry, looked up): as the sequence (P10275 whole entry, looked up) above
Target sequence in this assay (P40337 whole entry, looked up): as the sequence (P40337 whole entry, looked up, other chains not shown) above

[7] = molecular target: T2, von Hippel-Lindau disease tumor suppressor/Androgen receptor; experiment: PROTAC activity at VHL/AR in human LNCaP cells assessed as induction of AR degradation at 10 uM measured after 16 hrs by western blot analysis relative to control; assay type: cell-based
Summary of the method: as §1
Target sequence in this assay (P10275 whole entry, looked up): as the sequence (P10275 whole entry, looked up) above
Target sequence in this assay (P40337 whole entry, looked up): as the sequence (P40337 whole entry, looked up, other chains not shown) above

[8] = molecular target: T2, von Hippel-Lindau disease tumor suppressor/Androgen receptor; experiment: PROTAC activity at VHL/AR in human LNCaP cells assessed as reduction in AR level at 100 nM measured after 6 hrs by western blot analysis; assay type: cell-based
Summary of the method: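 AR time-course blot in LNCaP cells (RPMI, 10% FBS, 37 °C, 5% CO2) with degrader at 100 nM over varied exposure times. Lysates in RIPA with protease inhibitors, equal protein by BCA, 7.5% SDS-PAGE, anti-AR overnight at 4 °C, β-actin loading reference, HRP detection.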
Target sequence in this assay (P10275 whole entry, looked up): as the sequence (P10275 whole entry, looked up) above
Target sequence in this assay (P40337 whole entry, looked up): as the sequence (P40337 whole entry, looked up, other chains not shown) above

[9] = molecular target: T2, von Hippel-Lindau disease tumor suppressor/Androgen receptor; experiment: PROTAC activity at VHL/AR in human LNCaP cells assessed as induction of AR degradation measured after 16 hrs by western blot analysis; assay type: cell-based
Summary of the method: as §1
Target sequence in this assay (P10275 whole entry): as the sequence (P10275 whole entry, looked up) above
Target sequence in this assay (P40337 whole entry): as the sequence (P40337 whole entry, looked up, other chains not shown) above

SMILES | Activity [3] | further results
Cc1ncsc1-c1ccc(CNC(=O)[C@@H]2C[C@@H](O)CN2C(=O)[C@@H](NC(=O)CCCCN2Cc3cc(NC(=O)C[C@@H]4N=C(c5ccc(Cl)cc5)c5c(sc(C)c5C)-n5c(C)nnc54)ccc3C2=O)C(C)(C)C)cc1 | – | DC50 [1]: 8.9 nM; Activity [2]: Active
Cc1ncsc1-c1ccc(CNC(=O)[C@@H]2C[C@@H](O)CN2C(=O)[C@@H](NC(=O)CCCCCCCCCCN2Cc3cc(C(=O)N[C@H]4C(C)(C)[C@H](Oc5ccc(C#N)c(Cl)c5)C4(C)C)ccc3C2=O)C(C)(C)C)cc1 | Active | –
Cc1ncsc1-c1ccc(CNC(=O)[C@@H]2C[C@@H](O)CN2C(=O)[C@@H](NC(=O)CCCCCCCCN2Cc3cc(C(=O)N[C@H]4C(C)(C)[C@H](Oc5ccc(C#N)c(Cl)c5)C4(C)C)ccc3C2=O)C(C)(C)C)cc1 | Active | –
Cc1ncsc1-c1ccc(CNC(=O)[C@@H]2C[C@@H](O)CN2C(=O)[C@@H](NC(=O)COCCOCCOCCN2Cc3cc(C(=O)N[C@H]4C(C)(C)[C@H](Oc5ccc(C#N)c(Cl)c5)C4(C)C)ccc3C2=O)C(C)(C)C)cc1 | Active | –
Cc1ncsc1-c1ccc(CNC(=O)[C@@H]2C[C@@H](O)CN2C(=O)[C@@H](NC(=O)CCCCN2Cc3ccc(NC(=O)C[C@@H]4N=C(c5ccc(Cl)cc5)c5c(sc(C)c5C)-n5c(C)nnc54)cc3C2=O)C(C)(C)C)cc1 | – | Activity [4]: Active
Cc1ncsc1-c1ccc(CNC(=O)[C@@H]2C[C@@H](O)CN2C(=O)[C@@H](NC(=O)CCCCCCCNC(=O)c2ccc(C(=O)N[C@H]3C(C)(C)[C@H](Oc4ccc(C#N)c(Cl)c4)C3(C)C)cc2)C(C)(C)C)cc1 | – | Activity [5]: Active
Cc1ncsc1-c1ccc(CNC(=O)[C@@H]2C[C@@H](O)CN2C(=O)[C@@H](NC(=O)COCCOCCOCCOCCN2Cc3cc(C(=O)N[C@H]4C(C)(C)[C@H](Oc5ccc(C#N)c(Cl)c5)C4(C)C)ccc3C2=O)C(C)(C)C)cc1 | Active | –
Cc1ncsc1-c1ccc(CNC(=O)[C@@H]2C[C@@H](O)CN2C(=O)[C@@H](NC(=O)CCCCCCCN2Cc3ccc(C(=O)N[C@H]4C(C)(C)[C@H](Oc5ccc(C#N)c(Cl)c5)C4(C)C)cc3C2=O)C(C)(C)C)cc1 | Active | Activity [6]: 73%; Activity [7]: 40%; Activity [5]: Active; Activity [8]: Active; DC50 [9]: 41.9 nM
Cc1ncsc1-c1ccc(CNC(=O)[C@@H]2C[C@@H](O)CN2C(=O)[C@@H](NC(=O)CCCCCCCN2Cc3cc(C(=O)N[C@H]4C(C)(C)[C@H](Oc5ccc(C#N)c(Cl)c5)C4(C)C)ccc3C2=O)C(C)(C)C)cc1 | – | Activity [5]: Active

More lines, main results first:

Activity [3] | SMILES | further results
Active | Cc1ncsc1-c1ccc(CNC(=O)[C@@H]2C[C@@H](O)CN2C(=O)[C@@H](NC(=O)COCCOCCN2Cc3cc(C(=O)N[C@H]4C(C)(C)[C@H](Oc5ccc(C#N)c(Cl)c5)C4(C)C)ccc3C2=O)C(C)(C)C)cc1 | –
Active | CC1(C)[C@H](NC(=O)c2ccc3c(c2)CN(C2CCC(=O)NC2=O)C3=O)C(C)(C)[C@H]1Oc1ccc(C#N)c(Cl)c1 (some centres not stated) | –
Active | Cc1ncsc1-c1ccc(CNC(=O)[C@@H]2C[C@@H](O)CN2C(=O)[C@@H](NC(=O)CCCCCN2Cc3cc(C(=O)N[C@H]4C(C)(C)[C@H](Oc5ccc(C#N)c(Cl)c5)C4(C)C)ccc3C2=O)C(C)(C)C)cc1 | –
Active | Cc1ncsc1-c1ccc(CNC(=O)[C@@H]2C[C@@H](O)CN2C(=O)[C@@H](NC(=O)CCN2Cc3cc(C(=O)N[C@H]4C(C)(C)[C@H](Oc5ccc(C#N)c(Cl)c5)C4(C)C)ccc3C2=O)C(C)(C)C)cc1 | –
Active | Cc1ncsc1-c1ccc(CNC(=O)[C@@H]2C[C@@H](O)CN2C(=O)[C@@H](NC(=O)CCCCN2Cc3cc(C(=O)N[C@H]4C(C)(C)[C@H](Oc5ccc(C#N)c(Cl)c5)C4(C)C)ccc3C2=O)C(C)(C)C)cc1 | –
Active | Cc1ncsc1-c1ccc(CNC(=O)[C@@H]2C[C@@H](O)CN2C(=O)[C@@H](NC(=O)COCCN2Cc3cc(C(=O)N[C@H]4C(C)(C)[C@H](Oc5ccc(C#N)c(Cl)c5)C4(C)C)ccc3C2=O)C(C)(C)C)cc1 | –
Active | Cc1ncsc1-c1ccc(CNC(=O)[C@@H]2C[C@@H](O)CN2C(=O)[C@@H](NC(=O)CCCCCCN2Cc3cc(C(=O)N[C@H]4C(C)(C)[C@H](Oc5ccc(C#N)c(Cl)c5)C4(C)C)ccc3C2=O)C(C)(C)C)cc1 | –
